Measurements: ChEMBL document CHEMBL4689842, “EUbOPEN Chemogenomics Library wave 1” (2021)

Test system: HEK-293T
Assay: Multiplex assay against HEK293T;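 as to Population Tubulin-Different-Phenotype (%): share of the cells with healthy nuclei that show this phenotype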
Format: toxicity, cell-based
Settings: human
Outline: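 Four dyes were applied at seeding to live cells: Hoechst33342, BioTracker Green Microtubule Cytoskeleton Dye, MitoTracker Red and Annexin V Alexa Fluor 680. Imaging after compound addition used a CQ1 microscope at 37°C and 5% CO2. CellPathfinder machine-learning gating then sorted cells into Hoechst high-intensity objects or normal cells, normal cells into healthy, pyknosed or fragmented nuclei, and pyknosed cells into mitotic or apoptotic, with tubulin, mitochondrial-mass and membrane-permeability phenotypes given as per cents of healthy-nucleus cells.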

[1] = 12 h, 1 µM, compound concentration 1 uM, replicate 1
[2] = 12 h, 1 µM, compound concentration 1 uM, replicate 2
[3] = 12 h, 10 µM, compound concentration 10 uM, replicate 1
[4] = 12 h, 10 µM, compound concentration 10 uM, replicate 2
[5] = 24 h, 1 µM, compound concentration 1 uM, replicate 1
[6] = 24 h, 1 µM, compound concentration 1 uM, replicate 2
[7] = 24 h, 10 µM, compound concentration 10 uM, replicate 1
[8] = 24 h, 10 µM, compound concentration 10 uM, replicate 2
[9] = 48 h, 1 µM, compound concentration 1 uM, replicate 1
[10] = 48 h, 1 µM, compound concentration 1 uM, replicate 2
[11] = 48 h, 10 µM, compound concentration 10 uM, replicate 1
[12] = 48 h, 10 µM, compound concentration 10 uM, replicate 2

Question: Which results are given for `O=C(O)c1ccc2cc(-c3ccc(O)c(C45CC6CC(CC(C6)C4)C5)c3)ccc2c1` [O-DEMETHYLATED ADAPALENE]?
Answer: Population Apoptotic (%) [1]: 35%; Population Fragmented Nuclei (%) [1]: 6%; Population Healthy Nuclei (%) [1]: 60%; Population Hoechst High Intensity Objects (%) [1]: 5%; Population Membrane Permeable-Phenotype (%) [1]: 1%; Population Mitochondria Different-Phenotype (%) [1]: 70%; Population Mitotic Cells (%) [1]: 64%; Population Normal (%) [1]: 94%; Population Pyknosed Nuclei (%) [1]: 33%; Population Tubulin-Different-Phenotype (%) [1]: 30%; Total Cell Count [1]: 320; Population Apoptotic (%) [2]: 12%; Population Fragmented Nuclei (%) [2]: 2%; Population Healthy Nuclei (%) [2]: 57%; Population Hoechst High Intensity Objects (%) [2]: 4%; Population Membrane Permeable-Phenotype (%) [2]: 8%; Population Mitochondria Different-Phenotype (%) [2]: 15%; Population Mitotic Cells (%) [2]: 87%; Population Normal (%) [2]: 95%; Population Pyknosed Nuclei (%) [2]: 40%; Population Tubulin-Different-Phenotype (%) [2]: 17%; Total Cell Count [2]: 214; Population Apoptotic (%) [3]: 53%; Population Fragmented Nuclei (%) [3]: 21%; Population Healthy Nuclei (%) [3]: 33%; Population Hoechst High Intensity Objects (%) [3]: 15%; Population Mitochondria Different-Phenotype (%) [3]: 52%; Population Mitotic Cells (%) [3]: 46%; Population Normal (%) [3]: 84%; Population Pyknosed Nuclei (%) [3]: 45%; Population Tubulin-Different-Phenotype (%) [3]: 14%; Total Cell Count [3]: 204; Population Apoptotic (%) [4]: 14%; Population Fragmented Nuclei (%) [4]: 8%; Population Healthy Nuclei (%) [4]: 43%; Population Hoechst High Intensity Objects (%) [4]: 5%; Population Membrane Permeable-Phenotype (%) [4]: 3%; Population Mitochondria Different-Phenotype (%) [4]: 6%; Population Mitotic Cells (%) [4]: 85%; Population Normal (%) [4]: 94%; Population Pyknosed Nuclei (%) [4]: 47%; Population Tubulin-Different-Phenotype (%) [4]: 11%; Total Cell Count [4]: 228; Population Apoptotic (%) [5]: 37%; Population Fragmented Nuclei (%) [5]: 5%; Population Hoechst High Intensity Objects (%) [5]: 5%; Population Membrane Permeable-Phenotype (%) [5]: 6%; Population Mitochondria Different-Phenotype (%) [5]: 44%; Population Mitotic Cells (%) [5]: 62%; Population Normal (%) [5]: 94%; Population Pyknosed Nuclei (%) [5]: 19%; Population Tubulin-Different-Phenotype (%) [5]: 24%; Total Cell Count [5]: 354; Population Apoptotic (%) [6]: 13%; Population Fragmented Nuclei (%) [6]: 6%; Population Healthy Nuclei (%) [6]: 75%; Population Hoechst High Intensity Objects (%) [6]: 1%; Population Membrane Permeable-Phenotype (%) [6]: 13%; Population Mitochondria Different-Phenotype (%) [6]: 14%; Population Mitotic Cells (%) [6]: 86%; Population Normal (%) [6]: 98%; Population Pyknosed Nuclei (%) [6]: 18%; Population Tubulin-Different-Phenotype (%) [6]: 26%; Total Cell Count [6]: 257; Population Apoptotic (%) [7]: 52%; Population Fragmented Nuclei (%) [7]: 16%; Population Healthy Nuclei (%) [7]: 43%; Population Hoechst High Intensity Objects (%) [7]: 20%; Population Membrane Permeable-Phenotype (%) [7]: 1%; Population Mitochondria Different-Phenotype (%) [7]: 34%; Population Mitotic Cells (%) [7]: 47%; Population Normal (%) [7]: 79%; Population Pyknosed Nuclei (%) [7]: 40%; Population Tubulin-Different-Phenotype (%) [7]: 14%; Total Cell Count [7]: 218; Population Apoptotic (%) [8]: 25%; Population Fragmented Nuclei (%) [8]: 11%; Population Healthy Nuclei (%) [8]: 50%; Population Hoechst High Intensity Objects (%) [8]: 11%; Population Membrane Permeable-Phenotype (%) [8]: 4%; Population Mitochondria Different-Phenotype (%) [8]: 17%; Population Mitotic Cells (%) [8]: 75%; Population Normal (%) [8]: 88%; Population Pyknosed Nuclei (%) [8]: 38%; Population Tubulin-Different-Phenotype (%) [8]: 16%; Total Cell Count [8]: 234; Population Apoptotic (%) [9]: 26%; Population Fragmented Nuclei (%) [9]: 10%; Population Hoechst High Intensity Objects (%) [9]: 6%; Population Membrane Permeable-Phenotype (%) [9]: 2%; Population Mitochondria Different-Phenotype (%) [9]: 13%; Population Mitotic Cells (%) [9]: 73%; Population Normal (%) [9]: 93%; Population Tubulin-Different-Phenotype (%) [9]: 10%; Total Cell Count [9]: 565; Population Apoptotic (%) [10]: 15%; Population Fragmented Nuclei (%) [10]: 9%; Population Healthy Nuclei (%) [10]: 80%; Population Hoechst High Intensity Objects (%) [10]: 2%; Population Membrane Permeable-Phenotype (%) [10]: 11%; Population Mitochondria Different-Phenotype (%) [10]: 1%; Population Mitotic Cells (%) [10]: 84%; Population Normal (%) [10]: 97%; Population Pyknosed Nuclei (%) [10]: 9%; Population Tubulin-Different-Phenotype (%) [10]: 19%; Total Cell Count [10]: 390; Population Apoptotic (%) [11]: 51%; Population Fragmented Nuclei (%) [11]: 21%; Population Healthy Nuclei (%) [11]: 30%; Population Hoechst High Intensity Objects (%) [11]: 19%; Population Membrane Permeable-Phenotype (%) [11]: 1%; Population Mitochondria Different-Phenotype (%) [11]: 22%; Population Mitotic Cells (%) [11]: 48%; Population Normal (%) [11]: 80%; Population Pyknosed Nuclei (%) [11]: 48%; Population Tubulin-Different-Phenotype (%) [11]: 16%; Total Cell Count [11]: 217; Population Apoptotic (%) [12]: 32%; Population Fragmented Nuclei (%) [12]: 12%; Population Healthy Nuclei (%) [12]: 33%; Population Hoechst High Intensity Objects (%) [12]: 9%; Population Mitochondria Different-Phenotype (%) [12]: 2%; Population Mitotic Cells (%) [12]: 67%; Population Normal (%) [12]: 90%; Population Pyknosed Nuclei (%) [12]: 53%; Population Tubulin-Different-Phenotype (%) [12]: 10%; Total Cell Count [12]: 243
